# Sampled rows, rich in hits. Any-hit rate of the full collection: about 1.8%.
# NPY-Y2 PAM-ag – NPY-Y2 potentiators or agonists, primary screen, cell-based | AID 1359, 2008 | cells expressing NPY-Y2, potentiator/agonist read-out | actives 0.45% (n = 220,000) | activation, % at 3.6 µM; in the data active = activation above about 27%;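 also: cells stimulated with NPY near EC25 plus isoproterenol at EC100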
# Target sequence (P49146 whole entry, looked up): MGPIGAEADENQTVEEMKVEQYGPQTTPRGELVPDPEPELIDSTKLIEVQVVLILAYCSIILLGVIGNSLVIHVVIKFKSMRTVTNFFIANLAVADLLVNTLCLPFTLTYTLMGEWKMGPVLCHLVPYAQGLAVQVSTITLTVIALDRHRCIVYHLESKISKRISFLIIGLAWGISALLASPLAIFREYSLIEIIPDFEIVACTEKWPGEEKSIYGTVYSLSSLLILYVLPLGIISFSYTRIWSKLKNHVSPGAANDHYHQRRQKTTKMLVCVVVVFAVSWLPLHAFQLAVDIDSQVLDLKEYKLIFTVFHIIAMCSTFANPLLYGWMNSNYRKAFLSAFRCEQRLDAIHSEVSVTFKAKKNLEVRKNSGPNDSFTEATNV
# NPY Y1 blocker – NPY-Y1 receptor antagonists, primary screen, cell-based | Neuropeptide Y receptor type 1 (Homo sapiens), P25929 | HEK293-CNG Y1 cells, membrane potential fluorescence; NPY at EC95, then isoproterenol | inhibition, % at 3.6 µM | actives 1% (n = 200,000);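 active = inhibition above the campaign mean inhibition of all tested compounds plus 3 SD, cut at about 20% in these data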
#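 Test system – HEK293 Y1/CNG channel cell line · Also added – NPY agonist 25 nM, then isoproterenol 1 µM plus Ro 20-1724 25 µM · Compound dosing – one concentration, 3.6 µM, in 0.4% DMSO · Schedule – compound incubation 1 h at room temperature, readout 45 min post-stimulation · Technique – fluorescence, membrane potential probe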
# NPY1 pot ag – NPY-Y1 receptor potentiators or agonists, primary screen, cell-based | NPY-Y1 expressing cells, potentiator/agonist activation | activation, % at 3.6 µM | actives 0.37% (n = 220,000); in the data active = activation above about 33%, passing the limit was not always enough;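 also: cells stimulated with NPY at EC10 then isoproterenol at EC100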
# NPY-Y2 antag – NPY-Y2 receptor antagonists, primary screen, cell-based. inhibition, % at 2.7 µM. actives 0.99% (n = 140,000). AID 793, 2007. NPY-Y2 expressing cells, antagonist mode; in the data active = inhibition above about 17%
# NPY-Y2 pot conf – NPY-Y2 potentiators or agonists, confirmation, cell-based. shares compounds with NPY-Y2 PAM-ag. cell-based NPY-Y2 potentiator/agonist assay. activation, % at 3.6 µM. actives 20% (n = 450); in the data active = activation above about 33%
# NPY-Y1 counter – NPY-Y1 potentiators or agonists, counter-screen for NPY-Y2 potentiator project, cell-based, fluorescence | shares compounds with NPY-Y2 PAM-ag | Y1 HEK293-CNG cells, membrane potential fluorescence | activation, % at 3.6 µM | actives 20% (n = 450); in the data active = activation above about 45%;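 also: cells stimulated with submaximal NPY then isoproterenol with phosphodiesterase inhibitor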
# NPY-Y1 agonist 2 – NPY-Y1 direct agonists, selectivity assay for NPY-Y2 potentiator project, cell-based, fluorescence; shares compounds with NPY-Y2 PAM-ag; actives 37% (n = 450); HEK293 Y1-CNGC, membrane potential fluorescence, agonism; AID 1702, 2009; activation, % at 3.6 µM;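 active = activation above the mean of DMSO-only control wells plus 3 SD, cut at about 18% in these data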;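 also: cells stimulated with 1 µM isoproterenol plus the PDE inhibitor Ro 20-1724; Y1 agonists lower the membrane potential dye signal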
# CNGC inh – CNGC cAMP sensor activity inhibitors, counter-screen for NPY-Y2 potentiator project, cell-based, HEK293-CNG parental, membrane potential fluorescence | shares compounds with NPY-Y2 PAM-ag | inhibition, % at 3.6 µM | isoproterenol cAMP | actives 32% (n = 450);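 active = inhibition above the control-well mean plus 3 SD of those wells, cut at about 22% in these data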
# NPY-Y2 ag 2 – NPY-Y2 direct agonists, counter-screen for NPY-Y2 potentiator project, cell-based, fluorescence. HEK293 Y2/CNGC cells, membrane potential fluorescence, agonist mode. actives 56% (n = 450). activation, % at 3.6 µM. shares compounds with NPY-Y2 PAM-ag. AID 1710, 2009;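 active = activation above the mean of solvent-only control wells plus 3 SD, cut at about 10% in these data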;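 also: cells stimulated by isoproterenol with no NPY added so direct agonism is tested; agonism lowers probe fluorescence through less cAMP and CNG channel opening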
# A number is an active result; 0 = inactive; - = not tested or not shown.
SMILES,NPY-Y2 PAM-ag,NPY Y1 blocker,NPY1 pot ag,NPY-Y2 antag,NPY-Y2 pot conf,NPY-Y1 counter,NPY-Y1 agonist 2,CNGC inh,NPY-Y2 ag 2
N#C/C(=N/Nc1ccc([N+](=O)[O-])cc1)C(=N)N1CCCCC1,35,0,0,-,0,45,43,28,30
CC(=O)Nc1ccc(S(=O)(=O)N2CCC(n3cnc4cc(F)ccc43)CC2)cc1,35.1,0,0,0,0,0,0,0,0
COCCN1C(=O)C(CC(=O)Nc2ccc(C(C)=O)cc2)SC1=Nc1ccccc1 (stereo unspecified),43.0,0,0,0,36.6,48.9,41.7,34.2,34.4
COC(=O)c1sccc1NC(=O)CSc1ccccc1N,0,0,0,-,-,-,-,-,-
Cc1c([N+](=O)[O-])c(C(=O)Sc2ccc(Br)cc2)nn1C,44.0,-,0,-,0,0,0,0,15.7
Oc1ccccc1N=Nc1ccccc1O,29,0,0,-,36,46,30,27,43
C=CCn1c(-c2ccc(=O)n(Cc3ccccc3)c2)n[nH]c1=S,0,0,0,-,-,-,-,-,-
COc1ccc2c(c1)-c1c(ssc1=S)C(C)(C)N2C(=O)CSC1=NCCS1,43,0,0,0,0,0,23,23,20
CC(=O)c1c(OC(=O)c2ccco2)c2ccccc2n1C,0,0,0,0,-,-,-,-,-
CCC(C)N(C)C1CCN(C(=S)Nc2cccc(OC)c2)CC1 (stereo unspecified),82,0,0,-,0,0,0,0,0
CCOC(=O)N1CCC(NC(=O)C2=CCN(S(=O)(=O)c3ccc(OC)cc3)CC2)CC1,0,-,0,-,-,-,-,-,-
O=C(Nc1ccc(C(=O)O)cc1)/C(=C/c1cccc(Br)c1)NC(=O)c1ccco1,0,0,0,-,-,-,-,-,-
O=C(CCc1ccccc1O)N/N=C/c1ccc(Sc2cccc3cccnc23)o1,37,0,0,0,0,0,34,22,22
COc1ccc(COC(=O)c2ccc3c(=O)n4c(nc3c2)CCC4)cc1F,58.9,-,0,-,0,0,0,0,10.3
c1ccc(C2c3[nH]c4ccccc4c3CCN2Cc2cccn2-c2ccccn2)nc1 (stereo unspecified),0,-,0,-,-,-,-,-,-
O=C(Nc1cccc([N+](=O)[O-])c1)c1cc2ccccc2cc1O,57.4,-,0,-,0,0,0,0,11.2
CC(C)C(c1nnnn1Cc1ccccc1)N(Cc1ccco1)Cc1cccs1 (stereo unspecified),0,0,0,0,-,-,-,-,-
N#Cc1cnn(-c2ccc(F)cc2)c1N,55,-,0,-,0,0,0,0,0
Cc1c(C(=O)O)[nH]c2ccc([N+](=O)[O-])cc12,30,0,0,-,0,0,39,0,31
Cc1cc(C)cc(OCc2nc3ncc(Br)cc3[nH]2)c1,0,0,0,0,-,-,-,-,-
Cc1cc(NCCCn2ccnc2)n2nc(C)c(-c3ccccc3)c2n1,0,0,0,0,-,-,-,-,-
COc1cccc(CC2(CO)CCCN(Cc3cc4ccccc4[nH]3)C2)c1 (stereo unspecified),0,0,0,-,-,-,-,-,-
O=S(=O)(c1cnc(Cl)c(Cl)c1)N1CCc2ccccc21,42.0,-,0,-,0,0,0,31.9,22.7
N=c1c(-c2nc3ccccc3[nH]2)cc(C(=O)c2ccco2)nn1-c1ccccc1,38.2,0,0,0,83.3,107.6,79.6,72.7,79.7
Cc1noc(C)c1CSc1nnnn1-c1ccc(Cl)cc1,0,0,0,0,-,-,-,-,-
SMILES,NPY-Y2 PAM-ag,NPY Y1 blocker,NPY1 pot ag,NPY-Y2 antag,NPY-Y2 pot conf,NPY-Y1 counter,NPY-Y1 agonist 2,CNGC inh,NPY-Y2 ag 2
COc1cccc(NC(=O)c2cc([N+](=O)[O-])ccc2NCc2cccnc2)c1,0,0,0,0,-,-,-,-,-
COC(=O)/C(=C\Nc1cccc(Cl)c1C)c1ncc(C(F)(F)F)cc1Cl,58,0,0,0,0,0,0,0,0
CCCCn1c(-c2ccco2)n[nH]c1=S,0,0,0,0,-,-,-,-,-
COc1ccc(-c2cn[nH]c2-c2ccc(OCc3ccccc3F)cc2O)cc1OC,0,-,0,-,-,-,-,-,-
COCCNC(=O)c1ccc2c(=O)n(CCOC)c(=O)[nH]c2c1,0,0,0,0,-,-,-,-,-
OC(CNc1ccccc1)COc1ccc(OCC(O)CNc2ccccc2)cc1 (stereo unspecified),37,0,0,0,43,57,44,44,47
COc1ccc(C(=O)Nc2cccc(OC)c2)cc1,0,0,0,0,-,-,-,-,-
O=C(Cn1nnc2ccccc21)OCC(=O)c1ccccc1,0,0,0,0,-,-,-,-,-
Cc1ccccc1NCC(=O)c1ccc(Br)cc1,0,0,0,0,-,-,-,-,-
COCCNC(=O)Nc1ccc2c(c1)N(C)C(=O)CS2,0,0,0,0,-,-,-,-,-
Cc1ccc(S(=O)(=O)N2CCOCC2)cc1NC(=O)c1cc(-c2ccccn2)nc2ccccc12,0,-,0,-,-,-,-,-,-
CCCC(=O)C1=C(N2CCCCC2)CC(C)(C)C(C(=O)OC)C1=O (stereo unspecified),0,0,0,-,-,-,-,-,-
Cc1cc(N/C(=N/S(=O)(=O)c2cc(F)ccc2F)c2ccccc2)n(-c2ccccc2)n1,0,0,0,-,-,-,-,-,-
CC(=O)Nc1ccc(-c2cc3ccccc3o2)cc1,28.6,0,0,0,0,0,0,0,12.9
COC(=O)C(CCSC)NC(=O)c1cc2c(n(-c3ccccc3)c1=O)CCCC2=O (stereo unspecified),0,0,0,-,-,-,-,-,-
O=S(=O)(Nc1nccs1)c1cnc(Cl)c(Br)c1,0,0,0,0,-,-,-,-,-
COc1ccc(/C=C/C(=O)c2ccc(O)cc2)cc1COc1ccc(F)cc1,0,0,0,0,-,-,-,-,-
O=C(NC1CCNCC1)C1CC1,0,0,0,-,-,-,-,-,-
C/C=C/C(=O)N1c2ccc(C)cc2C(C)=CC1(C)C,97,-,0,-,0,0,0,0,0
Cc1cc2c(cc1C)N(C(=O)CSC1=NCCS1)C(C)(C)c1ssc(=S)c1-2,42,0,0,0,0,0,24,0,29
Cn1c(=O)cc(OCCCC(=O)NCCC2=CCCCC2)c2ccccc21,0,0,0,-,-,-,-,-,-
O=C(NC(NC(=S)Nc1cccc(Cl)c1)C(Cl)(Cl)Cl)OCc1ccccc1 (stereo unspecified),33.2,0,0,0,0,0,30.2,27.8,34.3

# Bioassay records from PubChem BioAssay.
